Reference: ChEMBL document CHEMBL3621132, “Discovery of diazepane amide DORAs and 2-SORAs enabled by exploration of isosteric quinazoline replacements” (Bioorg Med Chem Lett, 2015)
pIC50, pKi: −log10 of the molar value. The source made the active and inactive calls. The calls are words filed in the database; no cut-off is given here.

What was measured:
Orexin receptor type 2 = target: T1, Orexin receptor type 2 (Homo sapiens, UniProt O43614); assay: Antagonist activity at human orexin 2 receptor expressed in CHO cells assessed as inhibition of orexin-A-induced intracellular calcium level after 60 mins by FLIPR assay; type: functional, cell-based
T1 sequence (O43614 whole entry): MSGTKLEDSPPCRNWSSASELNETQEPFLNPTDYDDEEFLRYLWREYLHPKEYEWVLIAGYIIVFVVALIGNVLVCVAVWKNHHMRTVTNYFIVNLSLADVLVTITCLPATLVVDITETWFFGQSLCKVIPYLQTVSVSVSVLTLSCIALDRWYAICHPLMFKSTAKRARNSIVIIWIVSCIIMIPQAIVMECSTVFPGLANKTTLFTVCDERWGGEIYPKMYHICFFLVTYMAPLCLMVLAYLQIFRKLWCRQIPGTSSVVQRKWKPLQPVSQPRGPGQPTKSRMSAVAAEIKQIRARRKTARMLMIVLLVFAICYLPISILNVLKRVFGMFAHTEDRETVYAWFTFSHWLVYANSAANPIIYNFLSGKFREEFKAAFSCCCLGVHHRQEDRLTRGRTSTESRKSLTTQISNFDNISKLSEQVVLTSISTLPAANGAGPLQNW

[1] = Clearance in dog at 0.125 mg/kg, iv; type: ADME, organism-based, Canis lupus familiaris; conditions: in vivo
Outline: (§1)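 Intravenous PK in rat (2 mg/kg) and dog (0.125 or 0.5 mg/kg), vehicle 100% DMSO, n = 2. Clearance, Vdss and half-life were determined.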

[2] = target: Orexin receptor type 1 (Homo sapiens) (UniProt O43613); assay: Binding affinity to human orexin 1 receptor expressed in CHO cells after 3 hrs by radioligand binding assay
[3] = target: Orexin receptor type 2 (Homo sapiens) (UniProt O43614); assay: Binding affinity to human orexin 2 receptor expressed in CHO cells after 3 hrs by radioligand binding assay
[4] = target: Orexin receptor type 2 (Homo sapiens) (UniProt O43614); assay: Antagonist activity at human orexin 2 receptor expressed in CHO cells assessed as inhibition of orexin-A-induced intracellular calcium level after 60 mins by FLIPR assay; conditions: 1 h
[5] = Tmax in dog at 3 mg/kg, po; type: ADME, organism-based, Canis lupus familiaris; conditions: in vivo
Outline: (§2)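 Oral dosing in dogs at 3 mg/kg as the free base in 20% Vitamin E TPGS in water (n = 2). AUC, Tmax, Cmax and oral bioavailability were determined from plasma.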

Rattus norvegicus [6] = assay: Anti-insomnia activity in rat sleep model assessed as increase in REM sleep at 30 mg/kg, po up to 2 hrs; type: functional, organism-based
[7] = AUC in dog at 3 mg/kg, po; type: ADME, organism-based, Canis lupus familiaris; conditions: in vivo
[8] = Plasma protein binding in rat; type: ADME, cell-free; conditions: read-out: PPB (converted)
[9] = Cmax in satellite rat sleep model at 30 mg/kg, po; type: ADME, organism-based; parameters: dose 30 mg/kg, route oral; conditions: in vivo
Outline: (§3)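 Satellite rats from the sleep study were given 30 mg/kg orally as the free base in 20% Vitamin E TPGS in water (n = 3). Plasma AUC, Cmax and Tmax were measured over the sleep experiment.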

[10] = Tmax in satellite rat sleep model at 30 mg/kg, po; type: ADME, organism-based; conditions: in vivo; outline: as §3
[11] = Volume of distribution at steady state in rat at 2 mg/kg, iv; type: ADME, organism-based; conditions: in vivo, read-out: Vdss; outline: as §1
[12] = Clearance in rat at 2 mg/kg, iv; type: ADME, organism-based; conditions: in vivo; outline: as §1
Rattus norvegicus [13] = species on record: Rattus norvegicus; assay: Ex vivo receptor occupancy at human OX2R expressed in transgenic rat at plasma concentration of 1 uM; type: functional
[14] = Half life in dog at 0.125 mg/kg, iv; type: ADME, organism-based, Canis lupus familiaris; conditions: in vivo; outline: as §1
[15] = Cmax in dog at 3 mg/kg, po; type: ADME, organism-based, Canis lupus familiaris; parameters: dose 3 mg/kg, route oral; conditions: in vivo; outline: as §2
Rattus norvegicus [16] = assay: Anti-insomnia activity in rat sleep model assessed as reduction of active wake at 30 mg/kg, po up to 2 hrs; type: functional, organism-based
[17] = Tmax in rat at 10 mg/kg, po; type: ADME, organism-based; conditions: in vivo
Outline: (§4)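 Rats were dosed orally at 10 mg/kg in 100% PEG200 (n = 2), as the free base or the hydrochloride salt. AUC, Tmax, Cmax and bioavailability (F) were derived from plasma levels.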

[18] = Oral bioavailability in dog at 3 mg/kg; type: ADME, organism-based, Canis lupus familiaris; conditions: in vivo; outline: as §2
[19] = Apparent permeability of the compound assessed […] by cell based assay; type: physicochemical
[20] = Lipophilicity, log D of the compound by HPLC analysis; type: physicochemical
[21] = Oral bioavailability in rat at 10 mg/kg; type: ADME, organism-based; conditions: in vivo; outline: as §4
[22] = Volume of distribution at steady state in dog at 0.125 mg/kg, iv; type: ADME, organism-based, Canis lupus familiaris; conditions: in vivo, read-out: Vdss; outline: as §1
[23] = AUC in satellite rat sleep model at 30 mg/kg, po; type: ADME, organism-based; conditions: in vivo; outline: as §3
[24] = Oral bioavailability in satellite rat sleep model at 30 mg/kg; type: ADME, organism-based; conditions: in vivo; outline: as §3
[25] = Plasma protein binding in human; type: ADME, cell-free; conditions: read-out: PPB (converted)
[26] = Plasma protein binding in dog; type: ADME, cell-free, Canis lupus familiaris; conditions: read-out: PPB (converted)
[27] = AUC in rat at 10 mg/kg, po; type: ADME, organism-based; conditions: in vivo
[28] = Cmax in rat at 10 mg/kg, po; type: ADME, organism-based; parameters: dose 10 mg/kg, route oral; conditions: in vivo; outline: as §4
Rattus norvegicus [29] = assay: Anti-insomnia activity in rat sleep model assessed as increase in slow wave at 30 mg/kg, po up to 2 hrs; type: functional, organism-based
[30] = Half life in rat at 2 mg/kg, iv; type: ADME, organism-based; conditions: in vivo; outline: as §1

Compound `Cc1ccc(-n2nccn2)c(C(=O)N2CCN(c3ncc(C(F)(F)F)c(C)n3)CC[C@H]2C)c1` has a pIC50 (Orexin receptor type 2) of 7.07, a clearance [1] of 10 mL/min/kg and a pKi [2] of 8.80. The pKi [3] was 9.30.
Work on `COc1nc(N2CC[C@@H](C)N(C(=O)c3ccccc3-n3nccn3)CC2)ncc1C(F)(F)F` yielded a pIC50 (Orexin receptor type 2) of 7.68, a pIC50 [4] of 7.68 and a clearance [1] of 3 mL/min/kg. For the same compound, the pKi [2] was 8.20 and the pKi [3] was 9.15.
With `COc1nc(N2CC[C@@H](C)N(C(=O)c3cc(C)ccc3-n3nccn3)CC2)ncc1C(F)(F)F` the pIC50 (Orexin receptor type 2) was 7.57, the Tmax [5] was 0.6 h and the Activity (Rattus norvegicus [6]) was “Active”. For the same compound, the AUC [7] was 9.9 µM·h, the fraction unbound [8] was 0.05 and the Cmax [9] was 2500 nM. For the same compound, the pIC50 [4] was 7.57, the Tmax [10] was 0.8 h and the Vd [11] was 2.5 L/kg. The clearance [12] was 37 mL/min/kg, the Activity (Rattus norvegicus [13]) was 83% and the clearance [1] was 3 mL/min/kg. For the same compound, the half-life [14] was 2.4 h, the Cmax [15] was 2300 nM and the Activity (Rattus norvegicus [16]) was “Active”. It also gave a Tmax [17] of 3 h, a bioavailability [18] of 23% and a Papp [19] of 28 ×10⁻⁶ cm/s. The logD [20] was 3.4, the bioavailability [21] was 8% and the Vd [22] was 0.4 L/kg. The AUC [23] was 5.5 µM·h, the bioavailability [24] was 19% and the fraction unbound [25] was 0.04. The pKi [2] was 8.82, the fraction unbound [26] was 0.005 and the AUC [27] was 0.6 µM·h. For the same compound, the Cmax [28] was 200 nM, the Activity (Rattus norvegicus [29]) was “Active” and the half-life [30] was 1.1 h.
For `Cc1ncc(C)c(N2CC[C@@H](C)N(C(=O)c3ccccc3-n3nccn3)CC2)n1`, the pIC50 (Orexin receptor type 2) was 7.09 and the pKi [2] was 5.44.
`Cc1ccc(-n2nccn2)c(C(=O)N2CCN(c3ncc(C(F)(F)F)c(Cl)n3)CC[C@H]2C)c1` showed a pIC50 (Orexin receptor type 2) of 6.85, a pIC50 [4] of 6.85 and a clearance [1] of 15 mL/min/kg. The pKi [2] was 9.15 and the pKi [3] was 9.22.
`Cc1cnc(Cl)nc1N1CC[C@@H](C)N(C(=O)c2ccccc2-n2nccn2)CC1` gave a pIC50 (Orexin receptor type 2) of 7.38, a pKi [2] of 6.12 and a pKi [3] of 8.59.
Work on `Cc1nc(N2CC[C@@H](C)N(C(=O)c3ccccc3-n3nccn3)CC2)ncc1C(F)(F)F` yielded a pIC50 (Orexin receptor type 2) of 7.72, a pIC50 [4] of 7.72 and a clearance [1] of 5 mL/min/kg. For the same compound, the pKi [2] was 7.96.
For `Cc1ncc(C(F)(F)F)c(N2CC[C@@H](C)N(C(=O)c3ccccc3-n3nccn3)CC2)n1`, the pIC50 (Orexin receptor type 2) was 7.06, the pIC50 [4] was 7.06 and the pKi [2] was 5.38. The pKi [3] was 7.51.
Compound `C[C@@H]1CCN(c2nc(Cl)ncc2Cl)CCN1C(=O)c1ccccc1-n1nccn1` has a pIC50 (Orexin receptor type 2) of 7.60, a pKi [2] of 6.07 and a pKi [3] of 8.96.
